Measured values reported in ChEMBL document CHEMBL4808167, “Design, Synthesis, and Evaluation of Small Molecule Gαq/11 Protein Inhibitors for the Treatment of Uveal Melanoma” (J Med Chem, 2021).
Active and inactive are the calls of the source. The calls are words filed in the database; no cut-off is given here.

How the values were obtained:
[1] = test system: 921; test: Inhibition of cell migration in human 921 cells at 15 uM incubated for 48 hrs by transwell migration assay; type: functional, cell-based
Procedure, shortened: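 92.1 or MP41 cells (1 × 10⁴/well) seeded in serum-free medium in the upper transwell chamber, with 20% FBS medium below. Left overnight, then treated 48 h. Non-migrated cells swabbed off; cells on the lower side stained with crystal violet 30 min and counted by light microscopy (×40 for migration, ×100 for invasion). Mean ± SD, n = 3.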

[2] = Induction of apoptosis in human MP41 cells assessed as viable cells at 30 uM after 48 hrs by Annexin-V-FITC/propidium iodide staining based flow cytometry (reference value: 93.6%); type: functional; conditions: read-out: Activity
[3] = Induction of apoptosis in human MP41 cells assessed as early apoptotic cells at 30 uM after 48 hrs by Annexin-V-FITC/propidium iodide staining based flow cytometry (reference value: 2.96%); type: functional
[4] = Half life in ICR mouse at 10 mg/kg, iv measured upto 24 hrs by LC-MS/MS analysis; type: ADME, organism-based; conditions: in vivo
Procedure, shortened: (§1)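 Single dose in male ICR mice, 10 mg/kg iv or 30 mg/kg po, dissolved in 5% DMSO/95% saline. Blood drawn by catheter at 0, 5, 15, 30 min and 1, 2, 4, 6, 8, 24 h. Plasma spun 6800g 6 min at 2−8 °C, stored −80 °C, quantified by LC−MS/MS. Noncompartmental parameters, mean ± SD, n = 6.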

[5] = target: GNAQ/GNA11 (Homo sapiens) (UniProt P50148+P29992); test: Inhibition of Galphaq/11 in human MP41 cells assessed as induction of YAP phosphorylation at 5 to 15 uM after 48 hrs by Western blot analysis; type: cell-based; conditions: dose 5-15 µM
Procedure, shortened: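 92.1 and MP41 cells plated overnight, then exposed to compound 48 h. Lysed in ice-cold buffer and protein quantified by BCA. Resolved on 8−12% SDS−PAGE and transferred to PVDF. Probed for p-YAP Ser127, total YAP, p-ERK1/2 Thr202/Tyr204 and total ERK1/2, with GAPDH as loading control. ECL detection, triplicate.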

[6] = target: T1, GNAQ/GNA11 (Homo sapiens, UniProt P50148+P29992); test: Binding affinity to Galphaq/11 (unknown origin) expressed in HEK293 cells cotransfected with AT1R/Galphaq-RLuc8/ Ggamma2-venus/Gbeta1 assessed as inhibition of Ang-II induced-BRET signal preincubated for 1 hr followed by Ang-II addition by BRET assay; type: cell-based
T1 sequence (P50148 whole entry): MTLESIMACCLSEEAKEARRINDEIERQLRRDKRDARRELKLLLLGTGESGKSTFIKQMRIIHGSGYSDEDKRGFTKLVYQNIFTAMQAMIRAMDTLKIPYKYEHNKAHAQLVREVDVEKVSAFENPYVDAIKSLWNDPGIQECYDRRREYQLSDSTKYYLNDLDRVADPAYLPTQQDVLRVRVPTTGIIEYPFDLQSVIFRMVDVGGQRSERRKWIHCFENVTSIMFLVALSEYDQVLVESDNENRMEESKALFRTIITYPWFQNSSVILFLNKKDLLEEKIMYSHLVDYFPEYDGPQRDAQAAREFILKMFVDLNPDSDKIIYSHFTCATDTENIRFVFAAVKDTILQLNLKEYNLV
T1 sequence (P29992 whole entry): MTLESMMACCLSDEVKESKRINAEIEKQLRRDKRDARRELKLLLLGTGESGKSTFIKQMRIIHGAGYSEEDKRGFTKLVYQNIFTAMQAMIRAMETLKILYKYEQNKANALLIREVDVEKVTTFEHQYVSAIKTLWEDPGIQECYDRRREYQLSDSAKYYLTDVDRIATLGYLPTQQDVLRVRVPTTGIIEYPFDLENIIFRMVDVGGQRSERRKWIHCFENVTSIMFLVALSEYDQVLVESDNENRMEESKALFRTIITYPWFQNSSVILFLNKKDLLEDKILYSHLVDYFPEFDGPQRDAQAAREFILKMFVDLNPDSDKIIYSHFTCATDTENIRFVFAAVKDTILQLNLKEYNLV
Procedure, shortened: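 HEK293 cells transiently transfected with AT₁R, Gαq-RLuc8, Gγ2-Venus and untagged Gβ1. Replated 24 h later, washed with HBS, starved 10 min, then pretreated with compound for 1 h at 37 °C. AngII added, followed by coelenterazine. BRET ratio taken as Venus emission (520−570 nm) over RLuc8 emission (370−480 nm). Mean ± SD, n = 3.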

[7] = Induction of apoptosis in human MP41 cells assessed as necrotic cells at 15 uM after 48 hrs by Annexin-V-FITC/propidium iodide staining based flow cytometry (reference value: 0.11%); type: functional
[8] = Toxicity in nude BALB/c mouse xenografted with human MP41 cells assessed as morphological changes in heart tissue at 10 to 30 mg/kg, ip administered once daily for 21 days and measured every 3 days by HE staining based assay; type: organism-based; conditions: in vivo, 504 h, dose 10-30 mg/kg, time 21 day
Procedure, shortened: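 Nude BALB/c mice bearing serially passaged MP41 tumour slices (tertiary recipients, n = 8/group, randomized) dosed ip daily for 21 days at 10 or 30 mg/kg/d or vehicle. Body weight monitored every 3 days. Tissues collected at sacrifice, fixed in 4% paraformaldehyde 24 h, paraffin-embedded, H&E stained, viewed at ×100.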

[9] = Induction of apoptosis in human 921 cells assessed as viable cells at 15 uM after 48 hrs by Annexin-V-FITC/propidium iodide staining based flow cytometry (reference value: 93.8%); type: functional; conditions: read-out: Activity
[10] = AUC(0 to t) in ICR mouse at 30 mg/kg, po measured upto 24 hrs by LC-MS/MS analysis; type: ADME, organism-based; set-up: route oral, dose 30 mg/kg, time <=24; conditions: in vivo; procedure, shortened: as §1
[11] = Induction of apoptosis in human 921 cells assessed as early apoptotic cells at 5 uM after 48 hrs by Annexin-V-FITC/propidium iodide staining based flow cytometry (reference value: 3.39%); type: functional
[12] = Induction of apoptosis in human 921 cells assessed as necrotic cells at 15 uM after 48 hrs by Annexin-V-FITC/propidium iodide staining based flow cytometry (reference value: 0.26%); type: functional
[13] = test system: MP41; test: Inhibition of colony formation in human MP41 cells at 5 to 15 uM after 9 days by crystal violet staining based light microscopic analysis; type: functional, cell-based; conditions: dose 5-15 µM, time 9.0 day
Procedure, shortened: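 Cells seeded 4 × 10³/well, incubated overnight at 37 °C, 5% CO₂, then exposed to compound for 9 days until colonies visible, medium and inhibitor replaced every 3 days. Fixed in 4% paraformaldehyde 15 min, crystal violet-stained 30 min, colonies counted. Repeated twice.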

[14] = test system: CHO; test: Cytotoxicity against chinese hamster CHO cells overexpressing M1 receptor assessed as cell viability upto 20 uM for 24 hrs by CCK8 assay; type: cell-based, Cricetulus griseus
Procedure, shortened: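 CHO cells stably expressing the M₁ receptor were treated with a range of compound concentrations for 2 h or 24 h. Viability measured by CCK-8 and given as percentage. Mean ± SD of three independent experiments.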

[15] = target: T1, GNAQ/GNA11; test: Inhibition of Galphaq/11 (unknown origin) expressed in CHO cells coexpressing M1 receptor assessed as reduction in carbachol-induced IP1 accumulation preincubated for 1 hr followed by carbachol stimulation and measured after 1 hr by HTRF assay; type: cell-based

CC[C@@H](C)[C@H](N)C(=O)N1CCn2cc(-c3ccccc3)nc2[C@@H]1CC1CCCCC1
inhibition [1]: Active
viability at 30 µM [2]: 75.7%
Activity [3]: 17.9%
half-life [4]: 1.17 h
inhibition [5]: Active
IC50 [6]: 55.2 µM
Activity [7]: 0.09%
Activity [8]: Non-Toxic
viability at 15 µM [9]: 79.6%
AUC(0-t) at 24 h [10]: 5940 ng·h/mL
Activity [11]: 6.08%
Activity [12]: 0.36%
inhibition [13]: Active
Activity [14]: Non-Toxic
IC50 [15]: 22.6 µM
